Assay results: ChEMBL document CHEMBL3817843, “Understanding Oxadiazolothiazinone Biological Properties: Negative Inotropic Activity versus Cytochrome P450-Mediated Metabolism” (J Med Chem, 2016)
Calls of active or inactive are those of the source. The rule behind the calls is not given here.

Tests used:
[1] = Half life in human liver microsomes assessed as CYP-mediated compound degradation at 1 uM by LC-MS analysis
[2] = biological target: Voltage-gated L-type calcium channel (Rattus norvegicus, UniProt P22002+Q02485+P27732); assay: Displacement of [3H]Verapamil from LTCC PAA site in Sprague-Dawley rat cardiomyocytes after 60 mins by liquid scintillation counting analysis; assay type: cell-based
Procedure, shortened: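 Frozen pooled cardiomyocytes (at least three animals) resuspended in 50 mmol/L Tris-HCl pH 7.4, 0.15−0.3 mg protein/tube, 25 °C for 60 min. [3H]verapamil 0.5 nM displaced by unlabeled compound (0.1 nM−0.1 mM). Nonspecific binding defined with 0.1 mM verapamil. GF/C filtration, two washes with 20 mmol/L Tris-HCl, liquid scintillation counting, duplicate measurements.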

[3] = species on record: Rattus norvegicus; assay: Displacement of [3H]Isradipine from LTCC DHP site in Sprague-Dawley rat cardiomyocytes at 100 uM after 20 mins by liquid scintillation counting analysis; assay type: cell-based
Procedure, shortened: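 Rat cardiomyocytes pooled from at least three animals, stored frozen at −80 °C, 0.15−0.2 mg protein/tube. Incubated in 50 mmol/L Tris-HCl with 1.2 mmol/L MgCl2, pH 7.4, at 37 °C for 20 min with 0.1 nM (+)-[3H]isradipine and unlabeled compound (1 nM to 0.1 mM). Nonspecific binding defined with 0.1 mM isradipine. Filtered through PEI-presoaked GF/B filters; scintillation counting; duplicates.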

[4] = system: Left cardiac atrium; assay: Negative inotropic activity in potassium depolarized guinea pig left atrium assessed as reduction in developed tension at 10^-8 M after 30 mins; assay type: functional; conditions: Cavia porcellus
[5] = system: Left cardiac atrium; assay: Potentiation of diltiazem-induced negative inotropic activity in potassium depolarized guinea pig left atrium assessed as reduction in developed tension at 10^-8 M preincubated for 30 mins followed by diltiazem addition; assay type: functional; conditions: Cavia porcellus
Procedure, shortened: (§1)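 Guinea pig left atria driven at 1 Hz. Pretreated with compound at 0.01 μM, added 30 min before diltiazem, verapamil or nifedipine. Blocker concentration−response curves analysed by probit (Litchfield and Wilcoxon), n = 6−7. Data given as mean ±, Student's t test.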

[6] = system: Aorta; assay: Inhibition of verapamil-induced vasorelaxant activity in potassium depolarized guinea pig aorta assessed as relaxation of calcium-induced contraction at 10^-6 M preincubated for 30 mins followed by verapamil addition; assay type: functional, tissue-based; conditions: Cavia porcellus
Procedure, shortened: (§2)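 K+-depolarized (80 mM) guinea pig aortic strips contracted with calcium. Compound at 1 μM added 30 min before diltiazem, verapamil or nifedipine. Response expressed as percent change from control. Data given as mean ±, Student's t test.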

[7] = system: Aorta; assay: Inhibition of nifedipine-induced vasorelaxant activity in potassium depolarized guinea pig aorta assessed as relaxation of calcium-induced contraction at 10^-6 M preincubated for 30 mins followed by nifedipine addition; assay type: functional, tissue-based; conditions: Cavia porcellus; procedure, shortened: as §2
[8] = system: Left cardiac atrium; assay: Negative inotropic activity in potassium depolarized guinea pig left atrium assessed as reduction in developed tension at 10^-8 M preincubated for 30 mins followed by 0.5 uM nifedipine addition; assay type: functional, Cavia porcellus; set-up: scale not given: the % may be the effect or the level left
[9] = system: Left cardiac atrium; assay: Negative inotropic activity in potassium depolarized guinea pig left atrium assessed as reduction in developed tension at 10^-8 M preincubated for 30 mins followed by 10^-6 M verapamil addition; assay type: functional, Cavia porcellus; set-up: scale not given: the % may be the effect or the level left
[10] = system: Left cardiac atrium; assay: Negative inotropic activity in potassium depolarized guinea pig left atrium assessed as reduction in developed tension at 10^-8 M preincubated for 30 mins followed by 5 uM diltiazem addition; assay type: functional, Cavia porcellus; set-up: scale not given: the % may be the effect or the level left
[11] = system: Left cardiac atrium; assay: Negative inotropic activity in potassium depolarized guinea pig left atrium assessed as EC50 for nifedipine at 10^-8 M preincubated for 30 mins followed by nifedipine addition; assay type: functional; conditions: Cavia porcellus; procedure, shortened: as §1
[12] = system: Aorta; assay: Vasorelaxant activity in potassium depolarized guinea pig aorta assessed as inhibition of calcium-induced contraction at 10^-8 M preincubated for 30 mins followed by 0.5 uM nifedipine addition; assay type: functional, Cavia porcellus; set-up: scale not given: the % may be the effect or the level left
[13] = system: Aorta; assay: Vasorelaxant activity in potassium depolarized guinea pig aorta assessed as inhibition of calcium-induced contraction at 10^-8 M preincubated for 30 mins followed by 5 uM verapamil addition; assay type: functional, Cavia porcellus; set-up: scale not given: the % may be the effect or the level left
[14] = system: Aorta; assay: Vasorelaxant activity in potassium depolarized guinea pig aorta assessed as inhibition of calcium-induced contraction at 10^-6 M preincubated for 30 mins followed by 10^-5 M verapamil addition; assay type: functional, Cavia porcellus; set-up: scale not given: the % may be the effect or the level left; procedure, shortened: as §2
[15] = system: Aorta; assay: Vasorelaxant activity in potassium depolarized guinea pig aorta assessed as inhibition of calcium-induced contraction at 10^-6 M preincubated for 30 mins followed by 50 uM diltiazem addition; assay type: functional, Cavia porcellus; set-up: scale not given: the % may be the effect or the level left; procedure, shortened: as §2
[16] = system: Aorta; assay: Vasorelaxant activity in potassium depolarized guinea pig aorta assessed as IC50 for diltiazem at 10^-8 M preincubated for 30 mins followed diltiazem addition; assay type: functional, tissue-based; conditions: Cavia porcellus
[17] = biological target: Cytochrome P450 2C19 (Homo sapiens, UniProt P33261); assay: Inhibition of CYP2C19 in human liver microsomes using (S)-mephenytoin as substrate after 40 mins by LC-MS analysis
[18] = biological target: Cytochrome P450 2D6 (Homo sapiens, UniProt P10635); assay: Inhibition of CYP2D6 in human liver microsomes using dextromethorphan as substrate after 10 mins by LC-MS analysis
[19] = biological target: T1, Cytochrome P450 1A2 (Homo sapiens, UniProt P05177); assay: Inhibition of CYP1A2 in human liver microsomes using phenacetin as substrate after 30 mins by LC-MS analysis
T1 sequence (P05177 whole entry): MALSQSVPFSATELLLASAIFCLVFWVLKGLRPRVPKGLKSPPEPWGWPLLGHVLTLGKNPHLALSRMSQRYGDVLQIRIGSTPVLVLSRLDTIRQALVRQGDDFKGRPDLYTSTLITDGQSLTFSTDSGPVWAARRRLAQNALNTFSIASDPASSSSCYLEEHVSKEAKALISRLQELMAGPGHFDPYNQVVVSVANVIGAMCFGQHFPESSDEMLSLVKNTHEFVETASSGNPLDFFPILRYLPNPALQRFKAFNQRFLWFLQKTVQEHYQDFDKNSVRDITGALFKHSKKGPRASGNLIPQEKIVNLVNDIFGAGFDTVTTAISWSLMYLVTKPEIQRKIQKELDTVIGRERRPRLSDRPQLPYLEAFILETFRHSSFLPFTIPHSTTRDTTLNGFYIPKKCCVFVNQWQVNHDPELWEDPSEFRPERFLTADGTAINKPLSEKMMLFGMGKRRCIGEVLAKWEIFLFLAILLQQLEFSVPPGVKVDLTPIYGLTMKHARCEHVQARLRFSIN

[20] = biological target: Cytochrome P450 2C9 (Homo sapiens, UniProt P11712); assay: Inhibition of CYP2C9 in human liver microsomes using tolbutamide as substrate after 20 mins by LC-MS analysis
[21] = system: Left cardiac atrium; assay: Negative inotropic activity against potassium depolarized guinea pig left atrium assessed as decrease in nifedipine EC50 at 10^-8 M preincubated for 30 mins followed by nifedipine addition relative to control; assay type: functional, Cavia porcellus
Procedure, shortened: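 Isolated guinea pig left atria, electrically driven at 1 Hz. The pretreatment agent (0.01 μM) was added to the bath 30 min before the L-type calcium channel blocker. Blocker concentration–response curves were then run to obtain the negative inotropic EC50, which was compared with the EC50 for the blocker alone. Data were compared by Student's t test.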

[22] = system: Aorta; assay: Inhibition of diltiazem-induced vasorelaxant activity in potassium depolarized guinea pig aorta assessed as relaxation of calcium-induced contraction at 10^-8 M preincubated for 30 mins followed by diltiazem addition; assay type: functional, tissue-based; conditions: Cavia porcellus
[23] = system: Aorta; assay: Inhibition of nifedipine-induced vasorelaxant activity in potassium depolarized guinea pig aorta assessed as relaxation of calcium-induced contraction at 10^-8 M preincubated for 30 mins followed by nifedipine addition; assay type: functional, tissue-based; conditions: Cavia porcellus

Sequence of Cytochrome P450 2C9 (P11712 whole entry): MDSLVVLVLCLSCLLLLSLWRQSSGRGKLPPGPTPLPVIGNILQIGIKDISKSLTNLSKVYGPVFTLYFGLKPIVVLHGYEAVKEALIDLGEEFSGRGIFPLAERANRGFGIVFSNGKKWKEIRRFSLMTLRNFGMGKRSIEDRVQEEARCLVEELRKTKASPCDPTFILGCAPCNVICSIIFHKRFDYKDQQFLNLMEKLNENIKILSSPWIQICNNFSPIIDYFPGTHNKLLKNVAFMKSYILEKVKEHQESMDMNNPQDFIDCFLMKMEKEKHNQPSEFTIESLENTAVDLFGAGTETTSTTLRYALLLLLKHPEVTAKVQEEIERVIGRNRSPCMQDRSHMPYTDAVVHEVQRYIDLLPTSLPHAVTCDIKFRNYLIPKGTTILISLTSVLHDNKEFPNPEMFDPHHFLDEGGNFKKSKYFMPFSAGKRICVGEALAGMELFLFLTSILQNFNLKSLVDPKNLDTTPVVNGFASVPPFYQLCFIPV
Sequence of Cytochrome P450 2D6 (P10635 whole entry): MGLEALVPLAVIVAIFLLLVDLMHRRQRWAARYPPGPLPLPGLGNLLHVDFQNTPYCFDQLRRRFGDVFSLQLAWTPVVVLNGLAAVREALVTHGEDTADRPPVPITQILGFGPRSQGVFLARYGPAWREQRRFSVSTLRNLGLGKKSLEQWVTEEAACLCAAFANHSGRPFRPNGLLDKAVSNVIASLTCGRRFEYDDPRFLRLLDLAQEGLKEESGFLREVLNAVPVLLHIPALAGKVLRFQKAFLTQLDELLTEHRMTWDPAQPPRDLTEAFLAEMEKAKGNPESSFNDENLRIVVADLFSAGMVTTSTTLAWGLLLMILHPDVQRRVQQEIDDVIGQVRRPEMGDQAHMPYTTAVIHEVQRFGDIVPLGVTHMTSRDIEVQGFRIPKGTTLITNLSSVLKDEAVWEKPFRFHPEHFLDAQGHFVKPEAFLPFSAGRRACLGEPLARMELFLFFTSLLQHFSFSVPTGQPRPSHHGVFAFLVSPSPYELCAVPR
Sequence of Cytochrome P450 2C19 (P33261 whole entry): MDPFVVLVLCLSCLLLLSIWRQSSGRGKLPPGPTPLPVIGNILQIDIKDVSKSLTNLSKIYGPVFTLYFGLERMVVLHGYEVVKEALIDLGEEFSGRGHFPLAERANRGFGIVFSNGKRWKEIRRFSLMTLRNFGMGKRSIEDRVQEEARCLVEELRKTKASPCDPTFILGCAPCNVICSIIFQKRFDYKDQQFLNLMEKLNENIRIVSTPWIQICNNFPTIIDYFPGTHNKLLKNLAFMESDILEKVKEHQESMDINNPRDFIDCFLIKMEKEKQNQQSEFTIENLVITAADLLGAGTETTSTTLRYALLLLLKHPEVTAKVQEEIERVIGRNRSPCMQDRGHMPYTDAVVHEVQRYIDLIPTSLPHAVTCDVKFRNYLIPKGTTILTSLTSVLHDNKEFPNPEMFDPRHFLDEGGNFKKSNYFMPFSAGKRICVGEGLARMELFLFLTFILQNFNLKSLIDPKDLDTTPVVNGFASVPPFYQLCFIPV

half-life at 1 µM [1]: 53 min
IC50 [2]: 18300 nM
inhibition (INH) ([2]; rat, 1 h): Dose-dependent effect
inhibition [3]: 40%
EC50 [11]: 22 nM
IC50 [16]: 470 nM
IC50 [17]: 1800 nM
IC50 [18]: 4100 nM
IC50 [19]: 2900 nM
IC50 [20]: 18400 nM
Structure (SMILES): CCOC1(c2ccc(Br)cc2)SC=C(C)n2c1noc2=O (centres undefined)
Activity [4]: inactive
Activity [5]: Active
inhibition [6]: Active
inhibition [7]: Active
Activity [8]: 94%
Activity [9]: 95%
Activity [10]: 92%
Activity [12]: 10%
Activity [13]: 20%
Activity [14]: 36%
Activity [15]: 18%
fold change (FC) [21]: 11.8
inhibition [22]: inactive
inhibition [23]: Active
